Test results taken from PMC4207575 (International Journal of Nanomedicine, 2014).
No end group written: not given here.

Design: species or system Kunming mice
Conditions: mouse, in vivo, iv, 5 mg/kg
How it was run: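 Kunming mice (10 weeks, 18–22 g), two groups of six; free or nanoparticle-loaded peptide at matched peptide dose by tail-vein injection. Tail-vein blood (20 μL) drawn at intervals into heparinized micropipettes and mixed with PBS; residue taken up in 50% acetonitrile/0.1% TFA. C18 HPLC at 40°C, water/acetonitrile (0.1% TFA) gradient, 280 nm, thymopentin internal standard; plasma calibration 0.195313–25 μg/mL, 1/x2 weighting. Noncompartmental analysis; mean ± SD.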

HSDAVFTDNYTRLRKQVAAKKYLQSIKNKRY-NH2 (C-terminus assumed) [BAY 55-9837]
AUC(0-t): 2680 ± 160 ng·h/mL
clearance: 0.733 mL/min
half-life: 19.2 ± 3.6 min
